Bioassay records (PubChem)
Most compounds without a hit are left out; they make up all but 1.9% or so of the library.
Runt-SMMHC FRET = blocks binding of human RUNX1 Runt domain to CBFb-SMMHC; Cerulean-Runt/Venus-CBFb-SMMHC FRET ratio 530/480, 1 h; Q01196+Q13951; AID 1434; 220,000 compounds, 0.74% hits; inhibition, % at 20 µM;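 active = mean inhibition across duplicate retests at 20 µM reaching about 50%, limit read from the data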;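 note: 0% = DMSO wells and 100% = wells with excess untagged CBFb-SMMHC; inhibitors lower the FRET ratio by blocking Runt binding to CBFb-SMMHC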
Tb hexokinase = T. brucei hexokinase 1 inhibition. 220,000 compounds, 0.11% hits. inhibition, % at 10 µM. AID 1430. recombinant TbHK1, G6PDH-coupled NADH A340;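 active = inhibition of 50% or more in the single-dose primary screen; inactive = inhibition below 50%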
Runt-CBFb FRET = Runt domain-CBFb interaction inhibition; 220,000 compounds, 0.46% hits; Q01196+Q13951; inhibition, % at 20 µM; Cerulean-Runt/Venus-CBFb FRET ratio 530/480, 1 h;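 active = inhibition over about 50% at 20 µM in the single-dose screen, limit read from the data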;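 note: 0% = DMSO wells and 100% = excess unlabeled CBFb competitor control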
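test system = Cerulean-Runt domain fusion protein, energy donor | probe or stimulus = Venus-CBFb binding partner, 100 nM | incubation = two 1 h room-temperature incubations shielded from light | detection = fluorescence energy transfer, 422 nm excitation, 530/480 nm emission | measure = loss of energy transfer signal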
RanGTP-Impb inh = inhibitors of RanGTP-importin-beta interaction, primary screen, biochemical, FRET, CFP-Ran, YFP-importin-beta, homogeneous. cell-free CFP-Ran/YFP-importin-beta FRET ratio. inhibition, % (no concentration beside the values). 300,000 compounds, 1.1% hits;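 active = more than half of the replicate wells show a fall in the fluorescence ratio signal beyond about 16%, limit read from the data, passing the limit was not always enough; inconclusive = exactly half of the replicate wells pass the set limit; inactive = fewer than half of replicates pass the limit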;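 note: 0% = DMSO wells and 100% = Ran loaded with GDP instead of GTP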
Hck-Nef inh = inhibitors of human Hck kinase activated by Nef; P08631; Recombinant Hck-YEEI plus Nef, Z-Lyte FRET kinase assay; inhibition, % at 20 µM; 220,000 compounds, 0.68% hits; AID 463187;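 active = Hck-Nef kinase inhibition above about 50%, limit read from the data; inactive = inhibition below that limit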;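 note: 0% = DMSO with Hck plus Nef and 100% = Hck alone without Nef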
Target sequence (P08631 whole entry, looked up): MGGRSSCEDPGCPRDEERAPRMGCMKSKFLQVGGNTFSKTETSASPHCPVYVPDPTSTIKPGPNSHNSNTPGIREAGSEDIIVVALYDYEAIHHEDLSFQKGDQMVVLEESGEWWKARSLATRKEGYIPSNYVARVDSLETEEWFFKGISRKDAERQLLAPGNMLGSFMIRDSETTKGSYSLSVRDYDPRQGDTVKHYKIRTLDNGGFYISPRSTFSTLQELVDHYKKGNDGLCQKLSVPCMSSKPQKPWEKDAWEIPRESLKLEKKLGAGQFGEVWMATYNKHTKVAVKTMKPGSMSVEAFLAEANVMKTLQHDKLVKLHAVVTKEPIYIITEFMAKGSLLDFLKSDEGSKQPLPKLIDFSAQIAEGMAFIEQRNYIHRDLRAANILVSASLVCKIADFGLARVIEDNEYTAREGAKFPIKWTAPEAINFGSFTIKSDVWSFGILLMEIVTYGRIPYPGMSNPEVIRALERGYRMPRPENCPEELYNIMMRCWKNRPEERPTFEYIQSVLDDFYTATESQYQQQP
An asterisk follows results filed as active; ? = inconclusive; / = no result shown.

SMILES	Runt-SMMHC FRET	Tb hexokinase	Runt-CBFb FRET	RanGTP-Impb inh	Hck-Nef inh
CCOC(=S)NC(=O)c1sc2ccccc2c1Cl	2.5	-0.7	-0.4	52.8*	1.7
O=C(Nc1cccc(-c2nn[nH]n2)c1)c1csc2c1CCCC2	/	/	/	1.2	/
COc1ccc(N2CCN(c3nc(=S)n(-c4ccccc4)c(C)c3C(C)=O)CC2)cc1	-27.1	-9.9	7.0	91.8*	0.6
CCOc1ccc(/C=C2/SC(=S)N(C(C(=O)O)c3ccccc3)C2=O)cc1OCC (stereo not drawn)	-120.9	0.6	-40.1	/	62.4*
CCc1ccc(/C=C2\CN(CC)Cc3c2nc2ccccc2c3C(=O)O)cc1	-215.2	-8.8	-33.0	-1.5	-1.0
CCCCn1c(N)c(N(CCC(C)C)C(=O)c2oc3ccc(OCC)cc3c2C)c(=O)[nH]c1=O	/	/	/	-2.6	/
COc1cc(/C=C2\SC(=O)N(c3cccc(Cl)c3)C2=O)cc([N+](=O)[O-])c1O	-11.7	8.9	-0.3	/	45.3
CCOc1cc(/C=C2\N=C(SC)SC2=O)cc([N+](=O)[O-])c1OC(C)=O	-0.2	-8.1	2.6	3.7	13.4
Cc1ccc(C2CC(c3ccc(Br)cc3)=NN2C(=O)CSC2=NN3CCCC(=O)N=C3S2)cc1 (stereo not drawn)	/	/	/	1.9	/
COC(=O)CNC(=O)COC(=O)/C=C/c1ccc2ccccc2n1	-1.9	-13.2	1.8	27.0*	26.7
CCCN(CC(=O)Nc1ccc(C(N)=O)cc1)CC(=O)Nc1ccc(F)c(F)c1F	/	/	/	0.3	/
O=C(c1nc2n(n1)C(c1ccc(Cl)cc1)C=C(c1ccccc1)N2)N1CCOCC1 (stereo not drawn)	62.0*	-2.5	-15.9	-67.0	-24.5
CC(C)N1CCc2c(sc(NC(=O)c3ccc4ccccc4c3)c2C(N)=O)C1	/	/	/	147.7*	/
CCN(C)c1ccc(/C=N\n2nnnc2N)cc1	53.9*	-14.9	20.6	-1.0	54.2*
O=c1c2ccccc2nc(-c2ccco2)n1CCc1ccc(O)cc1	/	/	/	0.0	/
CCOC(=O)CNC(=O)c1ccc2[nH]c3c(c2c1)CCCC3	12.9	-3.5	8.3	18.1*	1.6
S=c1[nH]nc(-c2n[nH]c3c2CCC3)n1/N=C/C=C/c1ccccc1	6.7	-20.2	10.5	1.8	41.0
CN1CCN(S(=O)(=O)c2cccc(C(=O)Oc3ccc(Br)cc3F)c2)CC1	/	/	/	-0.6	/
COc1ccc(Br)cc1C1NC(=O)NC(C)=C1C(=O)N(C)C (stereo not drawn)	-0.9	-1.9	-0.2	-2.8	14.7
COc1ccc(OCc2cc(C(=O)NC(C)Cn3cncn3)no2)c(Cl)c1 (stereo not drawn)	/	/	/	-0.6	/
O=C(CC1CCCC1)Nc1ccc(Br)cc1	/	/	/	0.5	/
COc1ccc(C2=C/C(=C\c3cccc(OC(C)=O)c3)C(=O)O2)cc1	38.7	14.4	-36.2	42.7*	0.7
Cc1ccc(Cl)cc1-n1c(=O)cc(N2CCN(C(=O)c3ccco3)CC2)[nH]c1=O	1.7	4.5	-0.6	32.4*	9.3
CC(=O)c1c(N2CCN(c3ccccn3)CC2)nc(=S)n(-c2ccccc2)c1C	98.8*	-9.0	93.1*	57.0*	19.4
COc1ccccc1-n1c(SCc2cc(=O)oc3cc(O)ccc23)nc2ccccc2c1=O	69.7*	-5.3	33.8	-1.5	33.7
SMILES	Runt-SMMHC FRET	Tb hexokinase	Runt-CBFb FRET	RanGTP-Impb inh	Hck-Nef inh
COc1ccc(-n2c(=S)[nH]c3sc4c(c3c2=O)CCN(C)C4)cc1	38.8	-38.8	13.7	22.6*	3.2
CCN1CCc2nc(NC(=O)c3ccccc3)sc2C1	108.8*	-13.0	43.5	52.6*	9.1
C[C@]12C=CC(=O)C=C1CC[C@@H]1C2=CC[C@]2(C)[C@@H](C(=O)CN3CCN(c4cc(N5CCCC5)nc(N5CCCC5)n4)CC3)CC[C@@H]12	/	/	/	65.3*	/
CCOc1ccc(C(=O)C2CCN(C(=O)c3ccccc3C(=O)O)CC2)cc1	-0.2	15.6	-1.4	4.4	0.7
CC(=O)N1CCN=C1SCc1cccc(C)c1	/	/	/	3.6	/
COC(=O)C1=C(C)NC2=C(C(=O)CC(C)(C)C2)C1c1cccc(C)n1 (stereo not drawn)	86.7*	-6.7	35.1	9.2	21.6
NC(=O)Cc1nc(-c2ccc(F)cc2)cs1	-2.1	-11.4	-0.2	-2.2	19.0
CCOC(=O)c1sc(-c2ccc(Cl)cc2Cl)nc1O	84.0*	-12.6	-61.0	-36.7	-134.8
CC(C)CC1C(C#N)=C(N)SC(N)=C1C#N	8.0	-4.1	6.5	41.1*	0.6
Cc1c(/C(O)=C2/C(=O)C(=O)N(CCN3CCOCC3)C2c2ccccn2)cnn1-c1ccccc1 (stereo not drawn)	18.0	-9.3	12.4	34.6*	-17.8
Cc1cc(C)c2c(N)c(C(=O)C(C)(C)C)sc2n1	91.7*	-7.3	92.7*	1.2	-5.2
C=CCN1C(=O)/C(=C2/Sc3ccccc3N2C)SC1=Nc1ccccc1C	-2.2	-15.0	-2.4	1.3	1.3
Cc1ccc2nc(-c3cccc(NC(=O)c4ccco4)c3)[nH]c2c1	-7.4	3.4	-0.7	0.4	1.5
CCn1c(=O)cc(N2CCN(C(=O)c3ccco3)CC2)[nH]c1=O	2.8	-4.4	-0.2	10.0	-5.0
COCCNC(=O)C(C#N)c1nc2ccccc2nc1N1CCCCCC1 (stereo not drawn)	51.3*	-10.1	44.0	71.9*	1.0
COc1ccc(NC(=O)c2nc[nH]c2C(=O)N2CCN(C(=O)OC(C)(C)C)CC2)cc1	0.4	-13.5	-0.2	24.7*	30.2
Cc1cc(=O)oc2cc(OC(=O)c3nn(C(C)C)c(=O)c4ccccc34)ccc12	89.9*	-15.7	41.7	2.2	19.1
COc1ccccc1CCCNC(=O)C1CCC(=O)N(CCCN2CCCC2=O)C1 (stereo not drawn)	/	/	/	-0.6	/
CSc1nsc(/C=C/Nc2ccc(C)c(C)c2)c1C#N	-6.7	-5.1	-0.7	33.1*	23.1
COc1cccc(-c2cc(C(=O)NCc3ccco3)c3ccccc3n2)c1	/	/	/	2.2	/
CN(CC(=O)O)S(=O)(=O)c1cccs1	-4.7	-6.6	0.3	-1.1	-2.3
Cc1cccc(N2CCN(C(=O)c3ccc4nc(-c5ccco5)c(-c5ccco5)nc4c3)CC2C)c1 (stereo not drawn)	-14.7	-12.1	12.7	35.1*	9.2
CCOc1ccc(CNn2nnnc2N)cc1	2.0	-2.7	-0.4	0.5	1.3
COc1ccc(/C=C2\SC(=S)N(C(Cc3ccccc3)C(=O)O)C2=O)cc1 (stereo not drawn)	2.7	-7.6	8.9	1.2	34.0
COc1cccc(CNC(=O)CN(C)S(=O)(=O)c2ccc3c(c2)n(C)c(=O)c(=O)n3C)c1	/	/	/	-2.2	/
SMILES	Runt-SMMHC FRET	Tb hexokinase	Runt-CBFb FRET	RanGTP-Impb inh	Hck-Nef inh
O=C(Cn1c2ccccc2c(=O)c2ccccc21)Nc1cccc(F)c1	62.8*	1.9	75.5*	59.8*	10.1
O=C(Nc1cccc(Cl)c1)c1cc(N=Nc2ccc([N+](=O)[O-])cc2Cl)ccc1O	-13.6	14.5	-4.2	-1.3	83.1*
CCc1ccc(CNC(=O)C2CCCN(c3nn4c(=O)cc(C)nc4s3)C2)cc1 (stereo not drawn)	/	/	/	-1.0	/
CCCc1nc2c(=O)n(C)c(=O)[nH]c2n1C	113.8*	-0.4	121.6*	108.3*	0.5
COC(=O)c1c(NC(=O)C(C)C)sc2c1CCN(Cc1ccccc1)C2	/	/	/	54.3*	/
Fc1ccc(Br)cc1C1C=C(c2ccc(Br)cc2)Nc2ncnn21 (stereo not drawn)	-6.8	-4.1	-3.6	-19.0	0.4
